Experimental data taken from ChEMBL document CHEMBL3102752, “Identification of novel drug scaffolds for inhibition of SARS-CoV 3-Chymotrypsin-like protease using virtual and high-throughput screenings” (Bioorg Med Chem, 2014).
Where a name gives a salt, the structure may show the parent alone. Calls of active or inactive are those of the source. No cut-off for these calls is given here.

Key:
[1] = Inhibition of SARS coronavirus PL-protease; parameters: species or system Severe acute respiratory syndrome-related coronavirus
[2] = molecular target: Replicase polyprotein 1ab (Severe acute respiratory syndrome-related coronavirus) (UniProt P0C6X7); experiment: Reversible inhibition of SARS coronavirus 3C-like protease using 5-FAM-TSATLQSGFRK(QXL520)-NH2 as substrate assessed as recovery rate at 20 x IC50 preincubated for 1 hr followed by compound washout by FRET assay in presence of GSH; parameters: scale not given: the % may be the effect or the level left
Summary of the method: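 No-compound enzyme served as control. Samples desalted to remove compound; activity measured before and after buffer exchange by the IC50 assay.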

[3] = molecular target: Replicase polyprotein 1ab (Severe acute respiratory syndrome-related coronavirus) (UniProt P0C6X7); experiment: Inhibition of SARS coronavirus 3C-like protease using 5-FAM-TSATLQSGFRK(QXL520)-NH2 as substrate at 100 uM preincubated for 5 mins followed by substrate addition measured after 6 mins by FRET assay in presence of GSH relative to control
[4] = molecular target: Replicase polyprotein 1ab (Severe acute respiratory syndrome-related coronavirus) (UniProt P0C6X7); experiment: Inhibition of SARS coronavirus 3C-like protease using 5-FAM-TSATLQSGFRK(QXL520)-NH2 as substrate at 100 uM preincubated for 5 mins followed by substrate addition measured after 6 mins by FRET assay relative to control
[5] = molecular target: T1, Replicase polyprotein 1ab (Severe acute respiratory syndrome-related coronavirus, UniProt P0C6X7); experiment: Inhibition of SARS coronavirus 3C-like protease using 5-FAM-TSATLQSGFRK(QXL520)-NH2 as substrate preincubated for 5 mins followed by substrate addition measured after 6 mins by FRET assay in presence of GSH
Summary of the method: (§1)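 Enzyme preincubated 5 min with compound (0–200 μM, 2-fold series), then 15 μM FAM/QXL substrate added. Continuous fluorescence read for 6 min, in triplicate. IC50 from Hill fit over two to four independent assays.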

[6] = molecular target: T1, Replicase polyprotein 1ab; experiment: Inhibition of SARS coronavirus 3C-like protease using 5-FAM-TSATLQSGFRK(QXL520)-NH2 as substrate preincubated for 5 mins followed by substrate addition measured after 6 mins by FRET assay; summary of the method: as §1
[7] = molecular target: T1, Replicase polyprotein 1ab; experiment: Competitive inhibition of SARS coronavirus 3C-like protease using 5-FAM-TSATLQSGFRK(QXL520)-NH2 as substrate by Dixon plot analysis
Summary of the method: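 Best-fit inhibition model chosen by fitting competitive, non-competitive, uncompetitive or mixed equations to give Ki. Dixon plot; three independent assays.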

[8] = molecular target: Ubiquitin carboxyl-terminal hydrolase isozyme L1 (Homo sapiens) (UniProt P09936); experiment: Inhibition of human UCH-L1
Chain of Ubiquitin carboxyl-terminal hydrolase isozyme L1 (Homo sapiens) (P09936 whole entry, looked up): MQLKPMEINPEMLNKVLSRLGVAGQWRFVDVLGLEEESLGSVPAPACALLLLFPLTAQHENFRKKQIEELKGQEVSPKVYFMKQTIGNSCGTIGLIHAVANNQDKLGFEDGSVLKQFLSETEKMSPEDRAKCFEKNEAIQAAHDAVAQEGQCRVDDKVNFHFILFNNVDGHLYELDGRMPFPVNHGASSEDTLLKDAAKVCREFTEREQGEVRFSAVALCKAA
Summary of the method: (§2)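 IC50 determined in triplicate with 32 positive and 32 negative controls per plate. Data fitted to a three-parameter Hill equation.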

Hepacivirus hominis = experiment: Inhibition of Hepatitis C virus NS3/4A protease; summary of the method: as §2
[9] = molecular target: T2, Dihydroorotase (Bacillus anthracis) (UniProt Q81WF0); experiment: Inhibition of Bacillus anthracis dihydroorotase; summary of the method: as §2
T2 sequence (whole entry): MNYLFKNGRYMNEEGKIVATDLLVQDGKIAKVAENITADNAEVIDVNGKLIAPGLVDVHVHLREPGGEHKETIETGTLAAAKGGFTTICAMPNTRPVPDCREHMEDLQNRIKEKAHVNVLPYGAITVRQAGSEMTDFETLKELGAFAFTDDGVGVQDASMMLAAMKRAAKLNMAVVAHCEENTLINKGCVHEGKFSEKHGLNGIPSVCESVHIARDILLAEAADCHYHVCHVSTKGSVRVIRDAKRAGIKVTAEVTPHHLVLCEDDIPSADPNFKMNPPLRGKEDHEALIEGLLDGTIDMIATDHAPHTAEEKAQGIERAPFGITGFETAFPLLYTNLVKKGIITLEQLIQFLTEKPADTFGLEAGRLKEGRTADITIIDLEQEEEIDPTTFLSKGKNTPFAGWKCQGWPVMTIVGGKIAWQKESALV

Streptococcus pneumoniae = experiment: Inhibition of Streptococcus pneumoniae PurC; summary of the method: as §2
[10] = molecular target: T1, Replicase polyprotein 1ab; experiment: Inhibition of SARS coronavirus 3C-like protease using 5-FAM-TSATLQSGFRK(QXL520)-NH2 as substrate
[11] = molecular target: Replicase polyprotein 1ab (Severe acute respiratory syndrome-related coronavirus) (UniProt P0C6X7); experiment: Binding affinity to SARS coronavirus 3C-like protease using 5-FAM-TSATLQSGFRK(QXL520)-NH2 as substrate up to 200 uM by SPR analysis
Summary of the method: (§3)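 Untagged native 3CLpro amine-coupled to CM5 chip (in 10 mM sodium acetate pH 5.0). Ethanolamine-blocked channel as reference. Running buffer HBS-P pH 7.4, 20 °C.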

[12] = molecular target: Replicase polyprotein 1ab (Severe acute respiratory syndrome-related coronavirus) (UniProt P0C6X7); experiment: Binding affinity to SARS coronavirus 3C-like protease using 5-FAM-TSATLQSGFRK(QXL520)-NH2 as substrate up to 90 uM by SPR analysis; summary of the method: as §3
[13] = molecular target: Replicase polyprotein 1ab (Severe acute respiratory syndrome-related coronavirus) (UniProt P0C6X7); experiment: Binding affinity to SARS coronavirus 3C-like protease using 5-FAM-TSATLQSGFRK(QXL520)-NH2 as substrate by SPR analysis

Row | Compound | IC50 [1] [µM] | Activity [2] [%] | inhibition [3] | inhibition [4] | IC50 [5] [µM] | IC50 [6] [µM] | also measured
1 | CCOc1ccc(S(=O)(=O)NCc2ccc3c(c2)OCO3)cc1C | > 200 | > 50 | inactive | inactive | 76.7 | > 200 | –
2 | Cn1cnc2cc(NC(=O)c3ccc(Cl)cc3)ccc21 | > 200 | > 50 | – | – | 30.9 | 27.6 | Ki [7]: 27.5 µM; inhibition [8]: inactive; inhibition (Hepacivirus hominis): inactive; inhibition [9]: inactive; inhibition (Streptococcus pneumoniae): inactive; IC50 [10]: 18.2 µM
3 | C(=C\c1ccccc1)/C[N+]1(C/C=C/c2ccccc2)CCN(C(c2ccccc2)c2ccccc2)CC1 | > 200 | – | – | – | 28.3 | 29.8 | Activity [11]: Active
4 | COc1ccc(C(=O)Cn2c(NCCO)nc3ccccc32)cc1 | – | 14.3 | inactive | inactive | 40.9 | 28.8 | –
5 | COc1ccc(N(CC(=O)NCc2ccco2)S(C)(=O)=O)cc1 | – | – | inactive | inactive | 61.9 | 16.1 | Activity [12]: inactive
6 | O=C(c1cncc(Br)c1)N1CCN(Cc2ccsc2)CC1 | 105 | – | – | – | 24.5 | 10.8 | Activity [13]: inactive
7 | COCCOCCn1c(CCCO)nc2ccccc21 | – | – | inactive | inactive | 186 | 25.6 | –
8 | Nc1ccc(F)c(S(=O)(=O)Nc2cccc(C(F)(F)F)c2)c1 | – | – | inactive | inactive | > 200 | 29.8 | –
9 | S=C(NCc1cccnc1)SCc1cc(Cl)sc1Cl | > 200 | > 50 | – | – | 9.2 | 0.16 | –
10 | OCCCc1nc2ccccc2n1CCOc1ccccc1 | – | – | inactive | inactive | 74.5 | > 200 | Activity [13]: inactive
11 | COc1ccccc1CNC(=O)[C@H](C)NS(=O)(=O)c1ccccc1 | – | – | inactive | inactive | – | – | –
12 | CN(CC(=O)NC1CCCC1)S(=O)(=O)c1cccc(Cl)c1 | – | – | – | – | > 200 | 0.94 | –
13 | CCCCC(CC)CNC(=N)NC(=N)NCCCCCCNC(=N)NC(=N)NCC(CC)CCCC (stereo not given) [ALEXIDINE DIHYDROCHLORIDE] | > 200 | – | – | – | 17.8 | 24.5 | Activity [13]: inactive; IC50 [10]: 25.1 µM
